Results as given in ChEMBL document CHEMBL1143393, “Indene-based scaffolds. 2. An indole-indene switch: discovery of novel indenylsulfonamides as 5-HT6 serotonin receptor agonists” (J Med Chem, 2009).

How the values were obtained:
[1] = target: T1, 5-hydroxytryptamine receptor 6 (Homo sapiens, UniProt P50406); experiment: Displacement of [3H]LSD from human 5HT6 receptor expressed in HEK293 cells at 100 uM by liquid scintillation counting; format: cell-based
[2] = target: T2, Adrenergic receptor alpha-1 (Rattus norvegicus, UniProt P15823+P23944+P43140); experiment: Inhibition of rat adrenergic alpha1 receptor
T2 sequence (P15823 whole entry): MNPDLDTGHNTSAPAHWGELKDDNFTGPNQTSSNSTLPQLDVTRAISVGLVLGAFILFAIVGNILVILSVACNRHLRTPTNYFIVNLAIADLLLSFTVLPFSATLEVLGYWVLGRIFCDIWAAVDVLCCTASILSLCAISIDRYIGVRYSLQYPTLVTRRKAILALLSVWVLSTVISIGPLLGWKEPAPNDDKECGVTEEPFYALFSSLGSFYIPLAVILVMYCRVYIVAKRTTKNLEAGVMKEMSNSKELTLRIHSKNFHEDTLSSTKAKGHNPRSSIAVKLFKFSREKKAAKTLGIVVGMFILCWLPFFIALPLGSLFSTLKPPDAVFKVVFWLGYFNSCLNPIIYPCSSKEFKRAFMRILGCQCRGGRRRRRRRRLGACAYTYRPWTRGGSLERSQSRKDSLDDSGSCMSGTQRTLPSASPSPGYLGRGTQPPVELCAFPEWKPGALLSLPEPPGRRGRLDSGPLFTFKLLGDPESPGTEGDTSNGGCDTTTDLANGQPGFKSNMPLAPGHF
T2 sequence (P23944 whole entry): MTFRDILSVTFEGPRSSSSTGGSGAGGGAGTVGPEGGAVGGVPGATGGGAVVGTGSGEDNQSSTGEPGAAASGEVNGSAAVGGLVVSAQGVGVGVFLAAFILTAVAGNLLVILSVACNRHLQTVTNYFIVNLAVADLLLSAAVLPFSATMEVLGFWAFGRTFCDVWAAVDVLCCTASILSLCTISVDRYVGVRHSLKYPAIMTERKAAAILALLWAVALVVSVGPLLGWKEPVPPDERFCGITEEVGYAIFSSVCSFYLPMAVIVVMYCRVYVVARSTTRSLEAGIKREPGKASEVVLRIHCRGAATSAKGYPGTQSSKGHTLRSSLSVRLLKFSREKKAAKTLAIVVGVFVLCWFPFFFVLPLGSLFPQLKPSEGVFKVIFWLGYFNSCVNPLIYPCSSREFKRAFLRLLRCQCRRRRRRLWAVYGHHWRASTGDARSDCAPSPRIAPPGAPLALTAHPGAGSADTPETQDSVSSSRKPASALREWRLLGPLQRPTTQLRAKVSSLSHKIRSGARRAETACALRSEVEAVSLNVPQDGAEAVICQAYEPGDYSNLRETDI
T2 sequence (P43140 whole entry): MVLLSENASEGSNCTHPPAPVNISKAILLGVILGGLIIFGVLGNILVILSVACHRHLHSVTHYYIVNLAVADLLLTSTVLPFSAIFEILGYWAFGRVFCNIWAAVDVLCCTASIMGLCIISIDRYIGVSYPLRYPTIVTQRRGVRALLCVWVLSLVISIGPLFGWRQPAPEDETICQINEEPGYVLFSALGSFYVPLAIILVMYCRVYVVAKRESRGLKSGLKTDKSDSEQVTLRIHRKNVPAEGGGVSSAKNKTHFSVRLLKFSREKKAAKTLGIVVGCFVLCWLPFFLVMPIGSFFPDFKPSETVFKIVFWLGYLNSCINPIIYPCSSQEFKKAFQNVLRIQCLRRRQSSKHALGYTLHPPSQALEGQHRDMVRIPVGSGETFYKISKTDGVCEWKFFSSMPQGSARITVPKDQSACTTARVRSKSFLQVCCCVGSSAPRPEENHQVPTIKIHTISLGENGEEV

[3] = target: Sodium-dependent serotonin transporter (Homo sapiens, UniProt P31645); experiment: Inhibition of human SERT
[4] = target: T1, 5-hydroxytryptamine receptor 6; experiment: Displacement of [3H]LSD from human 5HT6 receptor expressed in HEK293 cells by liquid scintillation counting; format: cell-based
Method in brief: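 Bound ligand was collected on polyethylenimine-pretreated glass fiber filters, washed with 50 mM Tris-Cl pH 7.4, and counted by liquid scintillation. Nonspecific binding was defined with 100 µM serotonin. Triplicate points. IC50 came from linear regression, and Ki was derived by Cheng-Prusoff.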

[5] = target: T3, 5-hydroxytryptamine receptor 1A (Homo sapiens, UniProt P08908); experiment: Inhibition of human 5HT1A receptor
T3 sequence (P08908 whole entry): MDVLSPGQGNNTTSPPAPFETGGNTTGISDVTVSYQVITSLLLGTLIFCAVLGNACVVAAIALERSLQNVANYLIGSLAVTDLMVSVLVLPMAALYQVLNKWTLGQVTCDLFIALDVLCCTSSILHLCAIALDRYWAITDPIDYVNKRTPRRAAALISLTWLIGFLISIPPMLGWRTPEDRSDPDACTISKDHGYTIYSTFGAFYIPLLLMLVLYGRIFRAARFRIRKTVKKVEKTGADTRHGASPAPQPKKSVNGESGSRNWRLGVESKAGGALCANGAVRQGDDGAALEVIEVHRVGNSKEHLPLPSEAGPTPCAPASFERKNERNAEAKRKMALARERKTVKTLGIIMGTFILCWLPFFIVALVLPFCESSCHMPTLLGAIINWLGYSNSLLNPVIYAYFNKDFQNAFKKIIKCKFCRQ

[6] = target: T4, Alpha-2A adrenergic receptor (Homo sapiens, UniProt P08913); experiment: Inhibition of human adrenergic alpha2A receptor
T4 sequence (P08913 whole entry): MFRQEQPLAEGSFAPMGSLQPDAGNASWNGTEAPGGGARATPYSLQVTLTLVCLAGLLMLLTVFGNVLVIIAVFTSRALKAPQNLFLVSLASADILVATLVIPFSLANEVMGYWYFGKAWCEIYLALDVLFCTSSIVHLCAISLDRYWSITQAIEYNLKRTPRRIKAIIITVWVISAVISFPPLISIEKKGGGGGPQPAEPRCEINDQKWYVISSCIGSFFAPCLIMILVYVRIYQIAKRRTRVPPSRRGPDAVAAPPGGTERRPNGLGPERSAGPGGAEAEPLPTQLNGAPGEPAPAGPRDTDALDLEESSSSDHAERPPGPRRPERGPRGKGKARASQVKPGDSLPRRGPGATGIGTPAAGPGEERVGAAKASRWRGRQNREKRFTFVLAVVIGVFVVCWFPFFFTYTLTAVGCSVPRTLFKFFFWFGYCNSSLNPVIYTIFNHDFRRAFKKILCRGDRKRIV

[7] = target: T5, 5-hydroxytryptamine receptor 2C (Homo sapiens, UniProt P28335); experiment: Inhibition of human 5HT2C receptor
T5 sequence (P28335 whole entry): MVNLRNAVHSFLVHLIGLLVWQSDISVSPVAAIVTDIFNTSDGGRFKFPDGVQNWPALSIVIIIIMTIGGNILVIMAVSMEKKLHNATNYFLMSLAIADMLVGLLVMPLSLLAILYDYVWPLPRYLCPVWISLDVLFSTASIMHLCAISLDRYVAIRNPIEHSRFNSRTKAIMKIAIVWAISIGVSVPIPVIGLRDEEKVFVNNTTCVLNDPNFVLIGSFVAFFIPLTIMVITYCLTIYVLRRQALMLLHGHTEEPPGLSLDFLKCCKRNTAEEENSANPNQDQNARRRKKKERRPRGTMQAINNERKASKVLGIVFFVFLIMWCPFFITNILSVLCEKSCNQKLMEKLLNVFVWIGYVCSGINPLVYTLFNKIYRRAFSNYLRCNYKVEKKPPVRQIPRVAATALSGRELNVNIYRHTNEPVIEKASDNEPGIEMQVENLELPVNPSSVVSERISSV

[8] = target: T1, 5-hydroxytryptamine receptor 6; experiment: Agonist activity at human 5HT6 receptor expressed in HEK293F cells assessed as stimulation of cAMP level after 30 mins by HTRF assay […]; format: functional, cell-based
Method in brief: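 HEK293F cells stably expressing human 5-HT6 were held overnight in serum-free medium, then 20000 cells/well were placed in Ham's F12 with 1 mM IBMX and 20 µM pargyline. Compound or vehicle was added for 30 min at 37 °C. Results were given as Emax and EC50.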

[9] = target: T1, 5-hydroxytryptamine receptor 6; experiment: Displacement of [3H]LSD from human 5HT6 receptor expressed in HEK293 cells at 1 uM by liquid scintillation counting; format: cell-based

T1 sequence (P50406 whole entry): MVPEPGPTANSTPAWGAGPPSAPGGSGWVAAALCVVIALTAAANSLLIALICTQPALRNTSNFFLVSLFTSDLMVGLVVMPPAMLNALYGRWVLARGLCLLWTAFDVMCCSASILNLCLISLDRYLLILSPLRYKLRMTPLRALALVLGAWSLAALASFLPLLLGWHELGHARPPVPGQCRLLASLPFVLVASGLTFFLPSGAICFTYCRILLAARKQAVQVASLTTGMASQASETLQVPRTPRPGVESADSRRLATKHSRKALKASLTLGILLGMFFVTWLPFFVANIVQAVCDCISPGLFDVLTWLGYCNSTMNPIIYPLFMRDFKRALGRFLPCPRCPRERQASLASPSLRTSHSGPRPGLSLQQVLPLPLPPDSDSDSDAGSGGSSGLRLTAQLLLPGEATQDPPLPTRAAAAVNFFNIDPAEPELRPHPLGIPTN
Sequence of Sodium-dependent serotonin transporter (P31645 whole entry): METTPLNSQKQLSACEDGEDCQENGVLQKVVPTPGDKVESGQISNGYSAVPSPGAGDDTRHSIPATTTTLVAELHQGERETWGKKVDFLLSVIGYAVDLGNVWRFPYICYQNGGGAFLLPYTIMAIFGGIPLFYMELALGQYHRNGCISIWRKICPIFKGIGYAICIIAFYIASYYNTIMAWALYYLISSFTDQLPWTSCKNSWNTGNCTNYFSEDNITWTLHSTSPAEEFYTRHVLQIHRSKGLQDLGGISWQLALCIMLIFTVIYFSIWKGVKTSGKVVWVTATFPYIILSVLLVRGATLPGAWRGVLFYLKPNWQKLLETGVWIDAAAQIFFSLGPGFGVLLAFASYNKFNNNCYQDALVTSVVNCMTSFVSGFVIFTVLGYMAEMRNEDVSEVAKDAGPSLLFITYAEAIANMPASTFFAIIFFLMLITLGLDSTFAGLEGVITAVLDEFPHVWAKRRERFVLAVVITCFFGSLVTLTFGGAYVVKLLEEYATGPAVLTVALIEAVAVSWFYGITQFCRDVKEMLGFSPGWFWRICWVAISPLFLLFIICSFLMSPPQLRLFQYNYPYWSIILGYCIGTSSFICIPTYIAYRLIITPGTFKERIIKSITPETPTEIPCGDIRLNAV

| Activity [1] [%] | Ki [4] [nM] | Emax [8] [%] | SMILES | other results |
| --- | --- | --- | --- | --- |
| 4 |  |  | CC1=C(CCN(C)C)c2cc(NS(=O)(=O)c3ccc(N)cc3)ccc2C1 |  |
| 87 | 10 | 99 | CN(C)CCC1=CCc2ccc(NS(=O)(=O)c3c(Cl)nc4sccn34)cc21 | IC50 [2]: > 10000 nM; IC50 [3]: > 10000 nM; IC50 [5]: > 1000 nM; IC50 [6]: > 1000 nM; IC50 [7]: > 1000 nM; EC50 ([8]; read-out: EC50): 0.3 nM |
|  | 4.5 | 98 | CC1=C(CCN(C)C)c2cc(NS(=O)(=O)c3c(Cl)nc4sccn34)ccc2C1 | IC50 [2]: > 10000 nM; IC50 [3]: > 10000 nM; IC50 [5]: > 1000 nM; Activity [9]: 100%; IC50 [6]: > 1000 nM; IC50 [7]: 1130 nM; EC50 ([8]; read-out: EC50): 0.9 nM |
| 19 |  |  | CC1=C(CCN2CCCC2)c2cc(NS(=O)(=O)c3cccc4nsnc34)ccc2C1 |  |
|  | 47 |  | CNc1cc(NS(=O)(=O)c2ccc(N)cc2)nc(NC)n1 |  |
| 81 | 17 | 37 | CC1=C(CCN2CCCC2)c2cc(NS(=O)(=O)c3c(Cl)nc4sccn34)ccc2C1 |  |
| 51 |  | 95 | CC1=C(CCN(C)C)c2cc(S(=O)(=O)Nc3cccc4ccccc34)ccc2C1 | IC50 [5]: > 1000 nM; IC50 [6]: 1100 nM; EC50 ([8]; read-out: EC50): 14 nM |
| 88 | 53 | 101 | CC1=C(CCN(C)C)c2cc(NS(=O)(=O)c3csc4ccccc34)ccc2C1 | IC50 [5]: 1140 nM; IC50 [6]: 700 nM; EC50 ([8]; read-out: EC50): 0.3 nM |
| 63 |  |  | CC1=C(CCN2CCCC2)c2cc(NS(=O)(=O)c3ccc(N)cc3)ccc2C1 |  |
| 71 |  | 98 | CC1=C(CCN(C)C)c2cc(NS(=O)(=O)c3ccc4ccccc4c3)ccc2C1 | IC50 [5]: > 1000 nM; IC50 [6]: > 1000 nM; EC50 ([8]; read-out: EC50): 3.2 nM |
| 81 | 31 | -58 | O=S(=O)(Nc1ccc2c(c1)C(CCN1CCCCC1)=CC2)c1c(Cl)nc2sccn12 |  |
| 24 |  |  | CN(C)CCC1=CC(C)(C)c2ccc(NS(=O)(=O)c3c(Cl)nc4sccn34)cc21 |  |
| 2 |  |  | Cc1c(S(=O)(=O)Nc2ccc3c(c2)C(CCN(C)C)=CC3(C)C)sc2ccc(Cl)cc12 |  |
| 16 |  |  | CC1=C(CCN(C)C)c2cc(NS(=O)(=O)c3cccc4nsnc34)ccc2C1 |  |
| 3 |  |  | CCN(c1ccc2c(c1)C(CCN(C)C)=C(C)C2)S(=O)(=O)c1sc(C)c2cc(Cl)ccc12 |  |
|  |  | 78 | CC1=C(CCN2CCCC2)c2cc(NS(=O)(=O)c3sc4ccc(Cl)cc4c3C)ccc2C1 | Activity [9]: 100% |
| 78 | 276 |  | CC1=C(CCN(C)C)c2cc(NS(=O)(=O)c3cccc4ccccc34)ccc2C1 |  |

| SMILES | Activity [1] [%] | Ki [4] [nM] | Emax [8] [%] | other results |
| --- | --- | --- | --- | --- |
| CN(C)CCc1c[nH]c2ccc(NS(=O)(=O)c3ccc4c(Cl)cccc4c3)cc12 |  |  | 96 | EC50 ([8]; read-out: pEC50 (converted)): 0.295 nM |
| CN(C)CCc1cn(S(=O)(=O)c2ccccc2)c2ccccc12 |  | 3 |  |  |
